Experimental findings from ChEMBL document CHEMBL1136516, “Synthesis, pharmacology and pharmacokinetics of 3-(4-aryl-piperazin-1-ylalkyl)-uracils as uroselective alpha1A-antagonists” (Bioorg Med Chem Lett, 2003) are described below.

In data set [1] the target is T1, Alpha-1A adrenergic receptor (Homo sapiens, UniProt P35348).
T1 sequence (P35348 whole entry): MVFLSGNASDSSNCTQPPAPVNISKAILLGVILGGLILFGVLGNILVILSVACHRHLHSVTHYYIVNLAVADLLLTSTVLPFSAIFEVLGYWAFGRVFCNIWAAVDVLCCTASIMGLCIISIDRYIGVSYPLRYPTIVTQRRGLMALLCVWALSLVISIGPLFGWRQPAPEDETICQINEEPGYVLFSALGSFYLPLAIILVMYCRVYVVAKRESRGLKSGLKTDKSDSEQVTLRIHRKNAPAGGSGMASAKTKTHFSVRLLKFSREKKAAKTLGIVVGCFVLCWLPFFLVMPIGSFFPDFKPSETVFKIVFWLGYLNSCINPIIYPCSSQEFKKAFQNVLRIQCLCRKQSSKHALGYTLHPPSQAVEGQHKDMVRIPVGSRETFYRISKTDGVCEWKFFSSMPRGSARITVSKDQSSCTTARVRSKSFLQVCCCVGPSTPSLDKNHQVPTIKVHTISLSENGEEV
The data set can be described thus: Inhibition of [3H]prazosin binding to CHO-K1 whole cells expressing human cloned Alpha-1A adrenergic receptor. It counts as cell-based.

The target of data set [2] is T2, Alpha-1D adrenergic receptor (Homo sapiens, UniProt P25100).
T2 sequence (P25100 whole entry): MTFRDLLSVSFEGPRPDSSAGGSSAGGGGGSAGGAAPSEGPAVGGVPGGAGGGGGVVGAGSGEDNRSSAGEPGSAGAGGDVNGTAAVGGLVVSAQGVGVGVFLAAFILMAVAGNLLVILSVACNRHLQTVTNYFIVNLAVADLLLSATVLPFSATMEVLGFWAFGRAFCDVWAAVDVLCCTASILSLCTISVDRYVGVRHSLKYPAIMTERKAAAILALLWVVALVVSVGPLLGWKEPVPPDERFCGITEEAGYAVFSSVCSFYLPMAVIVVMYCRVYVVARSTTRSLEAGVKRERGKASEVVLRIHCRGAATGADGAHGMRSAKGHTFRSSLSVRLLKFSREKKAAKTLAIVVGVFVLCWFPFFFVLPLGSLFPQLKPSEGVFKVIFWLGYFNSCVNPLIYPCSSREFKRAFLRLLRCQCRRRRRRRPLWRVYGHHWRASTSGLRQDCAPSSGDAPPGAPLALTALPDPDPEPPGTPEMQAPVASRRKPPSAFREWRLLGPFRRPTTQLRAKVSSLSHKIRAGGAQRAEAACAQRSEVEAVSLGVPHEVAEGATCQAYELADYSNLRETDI
Briefly: Inhibition of [3H]prazosin binding to CHO-K1 whole cells expressing human cloned Alpha-1D adrenergic receptor. The class given is cell-based.

Data set [3] deals with T3, Alpha-1B adrenergic receptor (Homo sapiens, UniProt P35368).
T3 sequence (P35368 whole entry): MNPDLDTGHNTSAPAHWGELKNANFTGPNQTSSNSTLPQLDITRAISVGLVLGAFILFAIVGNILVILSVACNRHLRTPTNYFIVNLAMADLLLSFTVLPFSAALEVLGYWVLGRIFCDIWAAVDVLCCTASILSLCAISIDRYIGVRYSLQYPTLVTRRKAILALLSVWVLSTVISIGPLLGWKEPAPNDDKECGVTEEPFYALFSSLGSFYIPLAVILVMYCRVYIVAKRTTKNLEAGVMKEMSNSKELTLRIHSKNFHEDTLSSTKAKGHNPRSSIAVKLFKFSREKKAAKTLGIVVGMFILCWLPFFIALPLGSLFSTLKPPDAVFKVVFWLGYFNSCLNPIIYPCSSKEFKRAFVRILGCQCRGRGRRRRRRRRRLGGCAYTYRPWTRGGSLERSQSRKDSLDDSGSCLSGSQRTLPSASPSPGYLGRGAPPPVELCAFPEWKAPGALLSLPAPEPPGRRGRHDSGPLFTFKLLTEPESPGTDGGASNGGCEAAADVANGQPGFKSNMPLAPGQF
Briefly: Inhibition of [3H]prazosin binding to CHO-K1 whole cells expressing human cloned Alpha-1B adrenergic receptor. It counts as cell-based.

The nature of data set [4]: Volume of distribution by as 4 fold increase by iv administration in dogs. The class given is ADME, organism-based, Canis lupus familiaris. As to conditions: dog, in vivo. The method, boiled down:
(§1)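 Single dose of 0.3 mg/kg given to dogs both iv and po in a cross-over design, four dogs per compound, with the compound dosed as a salt. Terminal half-life, volume of distribution (calculated after iv dosing only), clearance and oral bioavailability were taken from these single-dose pharmacokinetic profiles.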

Data set [5] is described as follows: Plasma clearance by iv administration in dog at a dose of 0.3 mg/kg. The arrangement: dose 0.3 mg/kg, route intravenous. It counts as ADME, organism-based, Canis lupus familiaris. The method, boiled down: as §1
Data set [6] is described as follows: Half life period by iv administration in dog at a dose of 0.3 mg/kg. It counts as ADME, organism-based, Canis lupus familiaris. The arrangement: dose 0.3 mg/kg, route intravenous. Conditions: in vivo. The method, boiled down: as §1
Data set [7] can be described thus: Oral bioavailability in dog. The class given is ADME, organism-based, Canis lupus familiaris. As to conditions: in vivo. The method, boiled down:
as §1

Data set [8] can be described thus: Half life period by po administration in dog at a dose of 0.3 mg/kg. The arrangement: dose 0.3 mg/kg, route oral. The class given is ADME, organism-based, Canis lupus familiaris. As to conditions: in vivo. An outline of the steps: as §1
Data set [9] is described as follows: Oral bioavailability in dog (i.v. dosing). The class given is ADME, organism-based, Canis lupus familiaris. Conditions: in vivo. An outline of the steps:
as §1

For data set [10], the species on record is Canis familiaris. Briefly: In vitro relative rate of metabolism was determined in dog liver microsomes. The class given is ADME, Canis lupus familiaris.
The target in data set [11] is Alpha adrenergic receptor (1a and 1d) (Homo sapiens) (UniProt P35348+P25100). The data set can be described thus: Ratio of binding affinities for human cloned alpha1D- adrenoceptor to that of human cloned alpha1A- adrenoceptor (alpha-1D/alpha-1A). It counts as protein assay. An outline of the steps: (§2)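 Ratio of α1B (or α1D) to α1A binding affinity, calculated from pKi values for [3H]-prazosin displacement at cloned human subtypes expressed in CHO-K1 membranes or whole cells.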

Data set [12] deals with Alpha-1D/alpha-1A adrenergic receptors (rat/rabbit). The data set can be described thus: Ratio of antagonistic activities against alpha-1D vs alpha-1A determined in rat aorta and rabbit bladder neck respectively.
For data set [13], the target named is T4, Alpha-1D adrenergic receptor (Rattus norvegicus) (UniProt P23944).
T4 sequence (whole entry): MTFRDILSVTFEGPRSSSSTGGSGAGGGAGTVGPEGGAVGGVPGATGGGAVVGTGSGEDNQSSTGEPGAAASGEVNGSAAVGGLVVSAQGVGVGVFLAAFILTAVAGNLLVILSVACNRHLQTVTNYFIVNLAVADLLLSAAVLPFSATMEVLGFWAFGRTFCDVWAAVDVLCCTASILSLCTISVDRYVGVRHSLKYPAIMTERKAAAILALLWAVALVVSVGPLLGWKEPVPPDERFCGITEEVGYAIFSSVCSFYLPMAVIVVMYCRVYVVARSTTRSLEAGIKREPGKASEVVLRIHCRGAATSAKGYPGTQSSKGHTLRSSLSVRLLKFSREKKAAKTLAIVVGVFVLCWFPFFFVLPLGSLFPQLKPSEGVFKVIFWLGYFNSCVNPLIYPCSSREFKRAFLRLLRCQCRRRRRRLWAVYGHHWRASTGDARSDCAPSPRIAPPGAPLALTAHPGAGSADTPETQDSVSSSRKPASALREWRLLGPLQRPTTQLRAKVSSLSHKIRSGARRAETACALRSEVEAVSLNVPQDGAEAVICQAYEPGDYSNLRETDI
Briefly: Antagonist inhibition noradrenaline-stimulated contractions of rat aortic strings for Alpha-1D adrenergic receptor. The class given is functional.

Data set [14] has as its system Alpha-1A adrenergic receptor (Oryctolagus cuniculus). Briefly: Antagonist inhibition of noradrenaline-stimulated contractions of rabbit bladderneck (RBN) for Alpha-1A adrenergic receptor.
In data set [15] the target is Adrenergic receptors; alpha-1 A & B (Homo sapiens) (UniProt P35348+P35368). Briefly: Ratio of binding affinities for human cloned alpha1B- adrenoceptor to that of human cloned alpha1A- adrenoceptor (alpha-1B/alpha-1A). It counts as protein assay. The method, boiled down:
as §2

By Ki is commonly meant a dissociation constant, usually derived from enzyme kinetics or from competition with a known ligand. A higher Ki goes with weaker binding. In general, Vd refers to a proportionality between amount in the body and measured concentration, not a real space. Broadly, the clearance is a measure of how efficiently the substance is removed, as volume per time. A lower clearance goes with a low capacity for elimination. What is called half-life is the time needed for the level to fall by half in the phase considered. A low value points to rapid decline.

Structures are written as SMILES.

`Cc1cc(=O)n(CCCN2CCN(c3ccc(F)cc3OCC(F)(F)F)CC2)c(=O)[nH]1`: the inhibitory constant (Ki) in data set [1] is 1.58 nM; in [2], 50.1 nM; in data set [3], 158 nM.
For the compound `Cc1c[nH]c(=O)n(CCN2CCN(c3ccc(F)cc3OCC(F)(F)F)CC2)c1=O`, the figures for the Ki in [1], in data set [2] and in data set [3] were 0.501 nM, 2.51 nM and 15.8 nM, respectively.
With `COc1c[nH]c(=O)n(CCCN2CCN(c3ccc(F)cc3OCC(F)(F)F)CC2)c1=O`, the figures for the inhibitory constant (Ki) in data set [2] and in data set [3] were 31.6 nM and 158 nM, respectively.
Regarding `Cc1c[nH]c(=O)n(CC(C)(C)CN2CCN(c3ccccc3OCC(F)(F)F)CC2)c1=O`, the values for the inhibition constant Ki in [1], in data set [2] and in [3] were 3.98 nM, 126 nM and 398 nM, respectively.
For `CN(C)c1c[nH]c(=O)n(CCCN2CCN(c3ccc(F)cc3OCC(F)(F)F)CC2)c1=O`, the figures for the inhibitory constant (Ki) in [2] and in data set [3] were 100 nM and 200 nM, respectively.
For `Cc1n[nH]c(=O)n(CCCN2CCN(c3ccccc3OCC(F)(F)F)CC2)c1=O`, the Ki in data set [1] was 0.316 nM; in data set [2] it was 7.94 nM; in [3], 39.8 nM.
The compound `Cc1c[nH]c(=O)n(CCCN2CCN(c3ccc(F)cc3OCC(F)(F)F)CC2)c1=O` registered a Vd in [4] of 0.93 L/kg. This compound gave a clearance in data set [5] of 4.33 mL/min/kg. The half-life was 2.5 h in data set [6] and 2.8 h in [8]. Besides, the bioavailability was 78% in data set [7] and 100% in data set [9]. In addition, affinity in data set [2] was put at a Ki of 63.1 nM.
Take `Cc1c[nH]c(=O)n(CCCN2CCN(c3ccccc3OCC(F)(F)F)CC2)c1=O`: the figures for the Ki in data set [1], in [2] and in data set [3] were 0.251 nM, 12.6 nM and 31.6 nM, respectively.
Regarding `Cc1cn(CCCN2CCN(c3ccccc3OCC(F)(F)F)CC2)c(=O)[nH]c1=O`, the Ki in data set [1] is 2 nM; in data set [2], 20 nM; in data set [3], 100 nM.
Compound `C[C@]1(O)C(=O)N(CCCN2CCN(c3ccc(F)cc3OCC(F)(F)F)CC2)C(=O)N[C@H]1O` had a Relative rate metabolism in data set [10] of 0. The results for the Ratio in data set [11], in data set [12] and in data set [15] were 33, 79 and 63, respectively. Also, the distribution volume (Vd) in [4] was determined as 4 L/kg. In [5], this compound had a clearance of 4.17 mL/min/kg. The half-life is 11 h in data set [6] and 10 h in [8]. The Ki in [1] was 5.01 nM; in [2] it was 126 nM; in data set [3] it was 251 nM. For the same compound, the bioavailability is 111% in data set [7] and 100% in data set [9]. Further, the pA2/pKB in [13] turned out to be 6.6; in [14], 8.5.
As to `O=c1[nH]c2ccccc2c(=O)n1CCCN1CCN(c2ccccc2OCC(F)(F)F)CC1`, the Ratio in [11] amounted to 32; in [12], 4; in [15], 79. In addition, the Ki was 0.0631 nM in data set [1], 2 nM in data set [2] and 5.01 nM in data set [3]. Moreover, the pA2/pKB in data set [13] worked out at 8.4; in data set [14] it was 9.
